From ChEMBL document CHEMBL1124847, “Synthesis and antiviral activity of metabolites of rimantadine” (1990)
Converted amounts (≈) assume the structure as drawn.

Tests used:
Format in all cases: functional
Settings in all cases: Canis lupus familiaris, read-out: ID50 (the source's name)
MDCK [1] = experiment: Antiviral activity against influenza A virus (NY/83/5) in Madin Darby canine kidney (MDCK) cell culture
Procedure, shortened: (§1)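 Confluent MDCK monolayers were given compound in serial 2-fold dilutions, then infected with 100 TCID50 of virus and incubated at 35 °C for 48 h. Cells were fixed, stained and scored microscopically for cytopathic effect. The dose giving 50% inhibition of CPE was read when infected controls just reached 100% CPE, in ng/mL, as the mean ± SD of at least three determinations.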

MDCK [2] = experiment: Antiviral activity against influenza A virus (Mississippi) in Madin Darby canine kidney (MDCK) cell culture; procedure, shortened: as §1
MDCK [3] = experiment: Antiviral activity against influenza A virus (Taiwan) in Madin Darby canine kidney (MDCK) cell culture; procedure, shortened: as §1

Row | SMILES | IC50 (MDCK [1]) | IC50 (MDCK [2]) | IC50 (MDCK [3])
1 | CC(N)C12CC3CC(CC(C3)C1O)C2 (stereo not given) | 0.101 µg/mL (≈ 0.517 µM) | 0.15 µg/mL (≈ 0.768 µM) | 0.16 µg/mL (≈ 0.819 µM)
2 | CC(N)C12CC3CC(C1)C(O)C(C3)C2 (stereo not given) | 0.804 µg/mL (≈ 4.12 µM) | 3.4 µg/mL (≈ 17.4 µM) | 1.5 µg/mL (≈ 7.68 µM)
3 | CC(N)C12CC3CC(CC(O)(C3)C1)C2 (stereo not given) [3-HYDROXYRIMANTADINE] | 4 µg/mL (≈ 20.5 µM) | 6.7 µg/mL (≈ 34.3 µM) | 5.4 µg/mL (≈ 27.6 µM)
4 | NC12CC3CC(CC(C3)C1)C2 [AMANTADINE] | 0.08 µg/mL (≈ 0.529 µM) | 0.113 µg/mL (≈ 0.747 µM) | 0.116 µg/mL (≈ 0.767 µM)
5 | CC(N)C12CC3CC(CC(C3)C1)C2 (stereo not given) [RIMANTADINE] | 0.012 µg/mL (≈ 0.0669 µM) | 0.021 µg/mL (≈ 0.117 µM) | 0.0098 µg/mL (≈ 0.0547 µM)
